Experimental data: paper PMC3379667 (Diabetes, 2012)
No end group written: not given here.

How the values were obtained:
[1] = test system: humans with NGT, IGT, or T2DM; assay: Graded glucose infusion; assay type: in vivo, human; settings: for increase of ISR iAUC during the first 40 min compared with albumin: P ≤0.0005; for increase of 240-min ISR iAUC/glucose iAUC compared with albumin: P ≤0.007 vs. albumin
Procedure, shortened: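 Subjects fasted 10 h. Arterialized venous blood was drawn from a hand heated to 50–55°C. Glucose ≥120 mg/dL was lowered to 100–120 mg/dL with IV insulin (∼0.01 units/kg every 30 min), then held stable 20 min. Four blinded 240-min GGIs ≥2 weeks apart gave IV peptide or albumin (peptides 4 pmol·kg−1·min−1 in saline/1% albumin). Glucose measured by glucose oxidase; C-peptide by chemiluminescent immunometric assay; ISR by stochastic deconvolution; iAUCs; mixed-effects models, one-tailed t tests.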

[2] = test system: humans with NGT, IGT, or T2DM; assay: Symptomatic effects of peptide infusions; assay type: in vivo, human; settings: all three groups; for subjects with mild diarrhea and/or loose stools: within several hours of the infusion
[3] = test system: healthy individuals and persons with T2DM; settings: iv infusion 4 pmol/kg/min, cited from earlier work
[4] = Plasma IR-GIP and IR-xenin levels during and after peptide infusion; assay type: in vivo; settings: human, iv, 4 pmol ⋅ kg^−1 ⋅ min^−1
Procedure, shortened: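 Peptides were infused IV at 4 pmol·kg−1·min−1 in saline with 1% albumin during the graded glucose infusion. Plasma IR-GIP was measured by total-GIP ELISA and IR-xenin by an in-house ELISA. IR-xenin half-life came from levels sampled after infusions stopped (n = 6).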

healthy humans = settings: intravenous infusion of neurotensin alone; cited from earlier work

Compound	ISR iAUC during the first 40 min of the GGI ([1]; subjects with IGT, G+X vs GIP alone P = 0.002)	increase of ISR iAUC during the first 40 min compared with albumin ([1]; subjects with IGT)	increase of 240-min ISR iAUC/glucose iAUC compared with albumin ([1]; subjects with IGT)	time of peak early insulin secretory response (ISR) ([1]; subjects with IGT, time into the infusions)	ISR iAUC during the first 40 min of the GGI ([1]; subjects with NGT, G+X vs GIP alone P = 0.048)	increase of ISR iAUC during the first 40 min compared with albumin ([1]; subjects with NGT)	increase of 240-min ISR iAUC/glucose iAUC compared with albumin ([1]; subjects with NGT)	time of peak early insulin secretory response (ISR) ([1]; subjects with NGT, time into the GGI)	ISR iAUC during the first 40 min of the GGI ([1]; subjects with T2DM, G+X vs GIP alone P = 0.18)	increase of ISR iAUC during the first 40 min compared with albumin ([1]; subjects with T2DM)	increase of 240-min ISR iAUC/glucose iAUC compared with albumin ([1]; subjects with T2DM)	increase of resting heart rate [2]	reduction of mean arterial blood pressure [2]	subjects with mild diarrhea and/or loose stools [2]	increase of insulin release during a hyperglycemic clamp ([3]; healthy individuals)	effect on insulin release during a hyperglycemic clamp ([3]; persons with T2DM)	half-life [4]	change in blood pressure or plasma levels of glucose, insulin, or glucagon (healthy humans)
CC[C@H](C)[C@H](NC(=O)[C@H](CO)NC(=O)[C@H](Cc1ccc(O)cc1)NC(=O)[C@H](CC(=O)O)NC(=O)[C@H](CO)NC(=O)[C@@H](NC(=O)[C@H](Cc1ccccc1)NC(=O)[C@@H](NC(=O)CNC(=O)[C@H](CCC(=O)O)NC(=O)[C@H](C)NC(=O)[C@@H](N)Cc1ccc(O)cc1)[C@@H](C)O)[C@@H](C)CC)C(=O)N[C@@H](C)C(=O)N[C@@H](CCSC)C(=O)N[C@@H](CC(=O)O)C(=O)N[C@@H](CCCCN)C(=O)N[C@H](C(=O)N[C@@H](Cc1c[nH]cn1)C(=O)N[C@@H](CCC(N)=O)C(=O)N[C@@H](CCC(N)=O)C(=O)N[C@@H](CC(=O)O)C(=O)N[C@@H](Cc1ccccc1)C(=O)N[C@H](C(=O)N[C@@H](CC(N)=O)C(=O)N[C@@H](Cc1c[nH]c2ccccc12)C(=O)N[C@@H](CC(C)C)C(=O)N[C@@H](CC(C)C)C(=O)N[C@@H](C)C(=O)N[C@@H](CCC(N)=O)C(=O)N[C@@H](CCCCN)C(=O)NCC(=O)N[C@@H](CCCCN)C(=O)N[C@@H](CCCCN)C(=O)N[C@@H](CC(N)=O)C(=O)N[C@@H](CC(=O)O)C(=O)N[C@@H](Cc1c[nH]c2ccccc12)C(=O)N[C@@H](CCCCN)C(=O)N[C@@H](Cc1c[nH]cn1)C(=O)N[C@@H](CC(N)=O)C(=O)N[C@H](C(=O)N[C@H](C(=O)N[C@@H](CCC(N)=O)C(=O)O)[C@@H](C)O)[C@@H](C)CC)C(C)C)[C@@H](C)CC [GIP, glucose-dependent insulinotropic polypeptide]	10,016 ± 1,524 pmol insulin secreted/40 min	6.1 fold	1.5 fold	20 min	7,998 ± 1,263 pmol insulin secreted/40 min	4.6 fold	1.7 fold	≤ 10 min	10,062 ± 2,290 pmol insulin secreted/40 min	8.7 fold	1.9 fold	~8 bpm	10–15 mmHg	14%	approximately fourfold	ineffective		
MLTKFETKSARVKGLSFHPKRPWIL [xenin-25, Xenin-25]												no effect	no effect	21%			2.5 ± 0.3 min	
neurotensin																		no significant change
